Laboratory results published in publication PMC7104417 (ACS chemical neuroscience, 2020).
Values joined by “and” are separate entries in the source; they are usually repeats but may differ in a detail not shown here. Identical values can stand only once. Like-named read-outs stand apart in the source and are kept apart here.

How the values were obtained:
[1] = target: T1, human M1R (Homo sapiens, UniProt P11229); settings: cited from earlier work
T1 sequence (P11229 1-460): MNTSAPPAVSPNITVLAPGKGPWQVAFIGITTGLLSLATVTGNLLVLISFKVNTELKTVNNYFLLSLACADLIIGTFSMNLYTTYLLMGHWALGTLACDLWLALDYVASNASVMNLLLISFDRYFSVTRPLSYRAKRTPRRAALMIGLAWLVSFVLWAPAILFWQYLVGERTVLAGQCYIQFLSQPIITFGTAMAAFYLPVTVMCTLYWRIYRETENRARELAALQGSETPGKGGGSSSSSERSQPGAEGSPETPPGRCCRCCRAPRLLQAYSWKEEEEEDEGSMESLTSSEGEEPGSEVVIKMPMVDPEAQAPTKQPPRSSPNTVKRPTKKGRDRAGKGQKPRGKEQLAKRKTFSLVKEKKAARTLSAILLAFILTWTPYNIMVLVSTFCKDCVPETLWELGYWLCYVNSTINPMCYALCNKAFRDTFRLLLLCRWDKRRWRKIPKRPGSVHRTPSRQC

[2] = target: T1, human M1R; format: binding; settings: for Displacement of radioligand at M1Rs at highest concentration: 100 μM
[3] = cited from earlier work
[4] = target: T2, human M2R (Homo sapiens, UniProt P08172); experiment: M2R β-arrestin recruitment; format: cell-based
T2 sequence (P08172 1-466): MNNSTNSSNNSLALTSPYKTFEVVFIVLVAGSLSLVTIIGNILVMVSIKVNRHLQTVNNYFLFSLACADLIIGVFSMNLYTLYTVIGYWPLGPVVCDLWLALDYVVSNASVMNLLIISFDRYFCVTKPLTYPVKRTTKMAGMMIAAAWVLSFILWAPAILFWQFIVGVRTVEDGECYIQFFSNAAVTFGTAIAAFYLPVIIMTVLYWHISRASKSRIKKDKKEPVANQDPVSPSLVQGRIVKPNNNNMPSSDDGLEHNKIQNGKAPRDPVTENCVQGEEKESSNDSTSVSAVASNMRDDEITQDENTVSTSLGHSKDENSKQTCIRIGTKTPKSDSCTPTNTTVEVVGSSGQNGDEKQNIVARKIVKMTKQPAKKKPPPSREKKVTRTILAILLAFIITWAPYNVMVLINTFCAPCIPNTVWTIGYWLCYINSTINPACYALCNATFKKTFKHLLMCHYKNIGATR

[5] = target: T3, human M1Rs (Homo sapiens, UniProt P11229); experiment: M1R phosphoinositide hydrolysis; format: cell-based
T3 sequence (P11229 1-460): T1 sequence (P11229 1-460)

[6] = target: T2, human M2R; experiment: M2R cAMP signaling; format: cell-based
[7] = tested on: human M1Rs, M2Rs, M3Rs, M4Rs, and M5Rs; experiment: Initial [3H]scopolamine displacement screen at each of the five MR subtypes; format: binding; settings: screened at 1 and 10 μM
Procedure, shortened: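 HEK293 cells (passage <20), lipid-transfected with human M1–M5 receptor cDNA; membranes harvested ~48 h later and stored at -80 °C. […] Filtered on GF/B, washed with ice-cold 50 mM Tris pH 7.4, scintillation counted. Affinities estimated from these two concentrations; N=2.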

[8] = target: T2, human M2R; experiment: [3H]scopolamine radioligand competition binding at M2R; settings: for Displacement of radioligand at M2Rs at highest concentration: 100 μM; for Displacement of radioligand at M2Rs at highest concentration / Ki: full dose-response competition binding; for Ki: read-out: Ki at M2Rs
[9] = cited from earlier work; remark: listed apart in the source
[10] = tested on: NET; settings: cited from earlier work
[11] = tested on: DAT; settings: cited from earlier work
[12] = α-PVP confirmed as only stimulant responsible for intoxication; cited from earlier work
[13] = full dose-response competition binding

In the case of `CNC(C)C(=O)c1ccc(Br)cc1` (stereo not shown) [4-bromomethcathinone, reference compound], the “Affinity at M1Rs (initial experiments)” value [1] is listed as “nil affinity”.
With `CCCCC(C(=O)c1ccc2c(c1)OCO2)N1CCCC1` (stereo not drawn) [MDPHP, 3,4-methylenedioxy-α-pyrrolidinohexiophenone] the “Estimated pKi at M1R” value [2] was 5.44 and the Ki ([2]; read-out: Estimated Ki at M1Rs, estimated from 1 and 10 μM screens) was 3.63 µM.
For `CCCCCC(C(=O)c1ccc2c(c1)OCO2)N1CCCC1` (stereo not drawn) [MDPHPP, 3,4-methylenedioxy-α-pyrrolidinoheptaphenone], the “Estimated pKi at M1R” value [2] was 5.22.
In the case of `CC(C(=O)c1ccc2c(c1)OCO2)N1CCCC1` (stereo not drawn) [MDPPP, 3,4-methylenedioxy-α-pyrrolidinopropiophenone], the “Affinity at M1Rs (initial experiments)” value [1] is listed as “nil affinity”.
In the case of `CCCC(C(=O)c1ccc2c(c1)OCO2)N1CCCC1` (stereo not shown) [MDPV, 3,4-methylenedioxypyrovalerone], the “Estimated pKi at M1R” value [2] is listed as 5.06 and the “Effect on mitochondrial activity and cellular membranes” value [3] is listed as “not observed”.
With `O=C1CCCN1CC#CCN1CCCC1` [oxotremorine, reference compound] the “EC80, β-arrestin recruitment” value ([4]; concentration used in antagonist tests) was 10 µM, the “EC80, IP1 production” value [5] was 0.5 µM and the EC50 [6] was 0.0288 µM. The “EC80, decrease of forskolin-stimulated cAMP production” value ([6]; 10 μM forskolin) was 0.13 µM.
For `CCC(C(=O)c1ccccc1)N1CCCC1` (stereo not drawn) [α-PBP, α-pyrrolidinobutiophenone], the “Displacement of 1 nM [3H]scopolamine from each of the MR subtypes” value [7] was under 5%, the “Displacement of radioligand at M1Rs at highest concentration” value [2, 13] was “less than 50%” and the “Displacement of radioligand at M2Rs at highest concentration” value [8] was “less than 50%”. It also gave a Ki ([8]; interpolated) of 40 µM.
With `CCCCC(C(=O)c1ccccc1)N1CCCC1` (stereo not drawn) [α-PHP, α-pyrrolidinohexiophenone] the “pKb, inhibition of oxotremorine-stimulated β-arrestin recruitment” value ([4]; EC80 oxotremorine (10 μM)) was 6.30 ± 0.12, the “Functional activity at M2R-β-arrestin recruitment” value ([4]; relative to basal signaling) was “inverse agonist” and the “Fold increase in M1R affinity from α-PPP” value ([2]; ratio of Ki values) was 121 fold. For the same compound, the Ki ([2]; read-out: Ki at M1Rs, full dose-response competition binding) was 1.6 µM, the “Blood concentration, fatal cases” value ([9]; fatal cases, as high as) was at most 2860 nM and the “Blood concentration, non-fatal case” value ([9]; male admitted to hospital after inhaling only α-PHP) was 1280 nM. For the same compound, the “Serum concentration, non-fatal case” value ([9]; patient admitted to hospital after taking α-PHP) was 710 nM, the “pKb, inhibition of M1R-IP1 production caused by oxotremorine” value ([5]; EC80 oxotremorine (500 nM)) was 5.86 ± 0.35 and the “Functional activity at M1R-inositol phosphate signaling pathway” value ([5]; maximal effect lower than basal signaling) was “inverse agonist activity”. For the same compound, the Kb ([5]; read-out: Kb, inhibition of M1R-IP1 production caused by oxotremorine, EC80 oxotremorine (500 nM)) was 1.4 µM and 1.38 µM, the “pKb, inhibition of M2R stimulation by oxotremorine (cAMP)” value [6] was 6.92 ±0.03 and the “Functional activity at M2R-cAMP signaling pathway” value ([6]; maximal effect above forskolin alone) was “inverse agonist”. The Kb ([6]; read-out: Kb, inhibition of M2R stimulation by oxotremorine (cAMP)) was 0.12 µM, the “Fold higher affinity at NET than α-PPP” value [10] was 6 fold and the “Fold increase in M2R affinity compared to α-PPP” value ([8]; ratio of Ki values) was 302 fold. For the same compound, the Ki [8] was 0.251 µM and the “Fold higher affinity at DAT than α-PPP” value [11] was 81 fold.
With `CC(C(=O)c1ccccc1)N1CCCC1` (stereo not drawn) [α-PPP, α-pyrrolidinopropiophenone] the “Displacement of 1 nM [3H]scopolamine from each of the MR subtypes” value [7] was under 5%, the “Displacement of radioligand at M1Rs at highest concentration” value [2, 13] was “less than 50%” and the “Displacement of radioligand at M2Rs at highest concentration” value [8] was “less than 50%”. For the same compound, the “Affinity at M1Rs (initial experiments)” value [1] was “nil affinity”.
In the case of `CCCCCCC(C(=O)c1ccccc1)N1CCCC1` (stereo not drawn) [α-PV9, α-pyrrolidinooctanophenone, reference compound], the “Effect on mitochondrial activity and cellular membranes” value [3] is listed as “potently decreased mitochondrial activity and severely damaged cellular membranes”.
In the case of `CCCC(C(=O)c1ccccc1)N1CCCC1` (stereo not drawn) [α-PVP, α-pyrrolidinopentiophenone], the “Serum concentration, non-fatal cases” value ([9]; non-fatal cases, as high as) is given as at most 2600 nM, the “Concentration, postmortem cases” value ([9]; postmortem cases, as high as) is given as at most 86000 nM and the “Fold increase in M2R affinity compared to α-PBP” value ([8]; ratio of Ki values) is given as 49 fold. The “Fold increase in M2R affinity compared to α-PPP” value ([8]; ratio of Ki values) was 89 fold, the Ki [8] was 0.824 µM and the “Patients presenting with tachycardia” value [12] was 80%.
